From PubChem
M5 antag: CHRM5 antagonism in calcium assay; CHO-hM5 cells, Fluo-8 calcium fluorescence, ACh EC80; inhibition, % at 3 µM; hit rate 0.59% among 360,000; AID 624040;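 active = inhibition above a per-plate cutoff, the mean of that plate's test compounds plus 3 SD, cut at about 27% in these data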;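 note: 0% = acetylcholine EC80 with DMSO and 100% = DMSO without agonist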
Target sequence (P08912 whole entry, looked up): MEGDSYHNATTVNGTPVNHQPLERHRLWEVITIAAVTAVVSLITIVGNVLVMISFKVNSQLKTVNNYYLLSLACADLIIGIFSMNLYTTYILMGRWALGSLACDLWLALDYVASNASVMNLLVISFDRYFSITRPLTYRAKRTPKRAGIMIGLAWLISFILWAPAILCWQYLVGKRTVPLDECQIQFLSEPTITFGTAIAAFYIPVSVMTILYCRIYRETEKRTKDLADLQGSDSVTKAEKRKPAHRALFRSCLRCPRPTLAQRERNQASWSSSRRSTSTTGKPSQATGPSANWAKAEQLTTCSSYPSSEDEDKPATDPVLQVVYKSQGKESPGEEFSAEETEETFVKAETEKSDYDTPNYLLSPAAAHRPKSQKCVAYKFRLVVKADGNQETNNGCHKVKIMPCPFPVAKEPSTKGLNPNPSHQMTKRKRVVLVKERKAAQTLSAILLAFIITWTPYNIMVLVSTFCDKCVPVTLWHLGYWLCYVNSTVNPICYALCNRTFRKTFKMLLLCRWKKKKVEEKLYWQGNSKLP
M4 ag: agonists of human muscarinic M4 receptor (CHRM4); hit rate 0.14% among 360,000; activation, % at 3 µM; CHO-K1 hM4/Gqi5, Fluo-8 calcium fluorescence; vehicle 0%, full acetylcholine response 100%; P08173; AID 624127;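 active = activation above the run mean over all test wells plus 3 SD, cut at about 32% in these data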;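 note: peak over basal fluorescence ratio per well then scaled between controls; 0% = DMSO wells and 100% = acetylcholine at EC100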
CHRM4 PAM: CHRM4 positive allosteric modulation. CHO-K1 hM4/Gqi5, Fluo-8 calcium fluorescence, ACh EC20; 0% = ACh EC20, 100% = maximal ACh. activation, % at 3 µM. hit rate 0.4% among 360,000. P08173;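 active = activation above its plate's cutoff, the mean activation of sample wells plus 3 SD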
CHRM4 antagonist: CHRM4 antagonism in calcium assay | inhibition, % at 3 µM | hit rate 0.73% among 360,000 | CHO-hM4 cells, ACh EC80, Fluo-8 calcium fluorescence;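 active = inhibition above its plate's cutoff, the mean inhibition of sample wells plus 3 SD, cut at about 27% in these data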;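 note: 0% = acetylcholine EC80 with DMSO and 100% = DMSO without agonist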
CHRM5 PAM: positive allosteric modulators of human muscarinic M5 receptor; CHO-K1 hM5, Fluo-8 calcium, ACh EC20 PAM; 0% = ACh EC20, 100% = ACh EC100; hit rate 0.3% among 360,000; P08912; activation, % at 3 µM;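 active = activation above the run cutoff, the mean activation of all test compounds plus 3 SD, cut at about 18% in these data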
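Replicates: One well per compound, no replicates | System: Human M5 receptor in CHO-K1 cells | Benchmarks: Low control EC20 acetylcholine (0%), high control EC100 acetylcholine (100%) | Probe or stimulus: Acetylcholine, EC20 level | Times: Fluo-8 loading 80 min at 37 °C plus 30 min room temperature | Signal: Intracellular calcium via Fluo-8 fluorescence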
CHRM5 agonist: CHRM5 agonism in calcium assay; activation, % at 3 µM; hit rate 0.19% among 360,000; CHO-K1 hM5 cells, Fluo-8 calcium fluorescence; 0% DMSO wells, 100% maximal acetylcholine response;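 active = activation above the run's mean over test compounds plus 3 SD, cut at about 23% in these data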;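 note: signal is peak over basal fluorescence ratio across the kinetic read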
* marks the source's active call; other numbers are inactive results; ! = repeats disagree. This is a sample that favours compounds with a hit; in the whole collection about 1.8% have one here.

SMILES	M5 antag	M4 ag	CHRM4 PAM	CHRM4 antagonist	CHRM5 PAM	CHRM5 agonist
Cc1cccc(OCc2nc(C#N)c(N3CC(C)CC(C)C3)o2)c1 (stereo unspecified)	5	-1	-4	-11	-10	-1
COc1ccccc1Nc1nc2ccccc2n1C	2	-1	-8	44*	5	0
NC(=O)C(CCCCN1CCCCC1)(c1ccccc1)c1ccccc1	15	0	-9	37*	-21	-13
S=c1[nH]nc(-c2ccco2)n1-c1cccc2ccccc12	13	1	6	5	46*	2
CC1CC1c1ccc(/C=C(\C#N)C(=O)Nc2cc(Cl)ccc2Cl)o1 (stereo unspecified)	-4	1	21*	-6	9	1
CC(C)Cc1ccc(-c2cc3nc(NCCc4ccc(S(N)(=O)=O)cc4)ccn3n2)cc1	17	9	-4	24	-6	5
COc1cc([N+](=O)[O-])ccc1NC(=O)NCC1CCN(Cc2ccc(Cl)cc2)CC1	17	29	-20	32*	-23	-5
CCN1CCN(Cc2cccc(Oc3ccc(Cl)cc3)c2)CC1	19	5	-30	18	-14	-6
N=C(N)SCC1=CCS(=O)(=O)C1	31*	19	-9	21	-20	-2
O=C(Nc1ccccc1C(F)(F)F)N1CCN(C(c2ccccc2)c2ccccc2)CC1	30*	0	-27	35*	-18	-8
C=CCn1c(SCC(=O)NCCC2=CCCCC2)nc2ccc(Cl)cc2c1=O	2	1	5	-14	30*	4
CCN(CC)CCn1c(NCc2ccco2)nc2ccccc21	3	0	-4	8	-3	-5
CN1C(=O)C(O)(CC(=O)c2ccncc2)c2ccccc21 (stereo unspecified)	-6	2	19*	-9	17	-1
CN(C)CCn1c2c(c(SCC(=O)Nc3ccccc3)nc1=O)CCCC2	-8	0	0	5	6	-3
CCN(C(=O)c1ccc(NC(C)=O)cc1)c1ccccc1	-6	0	19*	-19	-1	2
CC(C)(C)OC(=O)N1CCC(NC(=O)c2nc[nH]c2C(=O)NCC(=O)OCc2ccccc2)CC1	23	28	-6	21	-37	4
Cn1c(SCC(=O)N2CCOCC2)nc2cccnc21	-18	1	-2	4	21*	-3
C(=C\c1ccco1)/C1=NN(c2ccccc2)C(c2ccco2)C1 (stereo unspecified)	15	3	-6	16	-4	5
O=C(CC1SCCNC1=O)Nc1cccc(C(F)(F)F)c1 (stereo unspecified)	-2	3	32*	-5	2	0
Cc1nnc(SCc2nnc(-c3cccs3)o2)n1Cc1ccccc1	7	2	1	0	-2	-1
Cc1ccc(S(=O)(=O)N[C@@H](CC(C)C)C(=O)N2CCC(C(=O)N[C@@H](Cc3ccccc3)C(=O)O)CC2)cc1	6	1	4	-2	-2	3
O=C(NCCCN1CCOCC1)c1ccc(Sc2cccc(Cl)c2)c([N+](=O)[O-])c1	6	3	-16	47*	-15	-6
O=C(NCc1ccccc1)C(CCc1ccccc1)n1c(=O)c(-c2ccccc2)nc2ccccc21 (stereo unspecified)	-15	4	4	5	20*	1
Cc1cc(NC(=O)c2cccc([N+](=O)[O-])c2)no1	4	0	12	-3	3	2
COc1cccc(NC(=O)C2CC(=O)N(Cc3ccco3)C2)c1 (stereo unspecified)	-5	2	21*	-6	2	0
SMILES	M5 antag	M4 ag	CHRM4 PAM	CHRM4 antagonist	CHRM5 PAM	CHRM5 agonist
Cn1nc(C(=O)Nc2cccc(C(F)(F)F)c2)c2ccccc2c1=O	-6	-3	31*	13	-1	-5
Cc1noc(C)c1C(=O)NCc1ccccc1F	11	18	-6	1	-7	2
c1ccc(C(CN2CCCCC2)Oc2ccccn2)cc1 (stereo unspecified)	24	3	-17	35*	-39	-11
Cc1cccc(C)c1NC(=O)C1CCCN(CCCc2ccccc2)C1 (stereo unspecified)	22	2	-25	83*	-34	-11
CCCCNc1c(-c2ccc(SC3CCCCC3)cc2)nc2ccccn12	6	6	0	21	0	5
COc1ccc(NC(=O)c2cc(S(=O)(=O)Nc3ccc(OC)cc3)cs2)cc1	16	10	-23	15	-17	2
O=C(C[n+]1cc(-c2ccccc2)n2c1CCC2)c1cccs1	8	0	-5	2	8	-9
Nc1ccc(C(=O)O)c(O)c1	0	2	8	43*!	-1	0
CC(OC(=O)c1cnccn1)C(=O)c1ccccc1 (stereo unspecified)	3	0	10	0	3	0
COc1ccc(S(=O)(=O)n2nc(OC(=O)c3ccco3)cc2N)cc1	3	1	18*	-1	16	-8
CC1CCCN(S(=O)(=O)c2ccc3[nH]c4c(c3c2)CCCC4)C1 (stereo unspecified)	7	1	-10	-9	-1	-1
CCc1c(C)nc(SCC(=O)c2cccs2)c(C#N)c1C	1	6	80*	39*	-5	1
CC(C)(C)N(CC(=O)NC1CCCCC1)C(=O)CS(=O)CC(=O)Nc1ccc(F)cc1 (stereo unspecified)	5	1	2	-9	-2	-3
CC(C)(C)C(=O)Nc1ccc2c(c1)OCCOCCOc1cc(NC(=O)C(C)(C)C)ccc1OCCOCCO2	-18	1	-7	1	0	2
CN1CCN(CCC=C2c3ccccc3Sc3ccc(S(=O)(=O)N(C)C)cc32)CC1	7	8	-13	10	-9	2
O=C(/C=C/c1ccc2c(c1)OCCO2)c1ccccc1	-13	0	4	-4	24*	2
C#CCOCCOCCOCCNc1nc(N2CCN(C(=O)[C@H](CCC(=O)O)n3cc([C@@H](N)[C@H](C)CC)nn3)CC2)nc(N2CCN(C(=O)[C@H](CCC(=O)O)n3cc([C@@H](N)CC(N)=O)nn3)CC2)n1	4	0	-3	6	1	1
COc1cccc(S(=O)(=O)Nc2cccc(C(=O)N3CCCC3)c2)c1	5	0	-1	-2	-1	-3
CCc1cccc(NC(=O)C2CCN(S(=O)(=O)c3ccc4c(c3)NC(=O)CO4)CC2)c1	11	3	-1	-3	1	-1
